Measurements from ChEMBL document CHEMBL4834428.
Calls of active or inactive are those of the source. No cut-off for these calls is given here.

Key:
[1] = target: T1, NAD-dependent protein deacetylase sirtuin-2 (Homo sapiens) (UniProt Q8IXJ6); assay: Binding affinity to His6-tagged/TEV fused SIRT2 (unknown origin) expressed in Escherichia coli BL21 (DE3) assessed as thermal stability at 90 uM using H4K16Ac as substrate incubated for 20 mins in presence of NAD+ by GloMelt thermal shift assay
T1 sequence (whole entry): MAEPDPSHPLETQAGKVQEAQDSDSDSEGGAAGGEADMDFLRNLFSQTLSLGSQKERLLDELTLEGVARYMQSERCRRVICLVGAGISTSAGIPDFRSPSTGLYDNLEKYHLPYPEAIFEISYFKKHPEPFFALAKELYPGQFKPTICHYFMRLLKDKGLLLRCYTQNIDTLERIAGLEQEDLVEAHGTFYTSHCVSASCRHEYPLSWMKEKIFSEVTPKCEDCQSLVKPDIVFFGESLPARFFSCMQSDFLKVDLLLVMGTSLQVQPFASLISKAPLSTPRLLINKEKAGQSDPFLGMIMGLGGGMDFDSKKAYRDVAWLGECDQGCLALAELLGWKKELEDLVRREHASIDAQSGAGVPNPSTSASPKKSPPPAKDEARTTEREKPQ
Method in brief: (§1)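 SirT1 or SirT3 at 8 µM with 1 mM NAD⁺ and 0.25 mM H3K18ac; SirT2 at 16 µM with 1 mM NAD⁺ and 0.5 mM H4K16ac. Compound 90 µM, 20 min RT before dye addition and melting; ΔTm from melting curves.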

[2] = target: T2, NAD-dependent protein deacetylase sirtuin-3, mitochondrial (Homo sapiens) (UniProt Q9NTG7); assay: Binding affinity to His6-tagged/TEV fused SIRT3 (unknown origin) expressed in Escherichia coli BL21 (DE3) assessed as thermal stability at 90 uM using H3K18Ac as substrate incubated for 20 mins in presence of NAD+ by GloMelt thermal shift assay; method in brief: as §1
T2 sequence (whole entry): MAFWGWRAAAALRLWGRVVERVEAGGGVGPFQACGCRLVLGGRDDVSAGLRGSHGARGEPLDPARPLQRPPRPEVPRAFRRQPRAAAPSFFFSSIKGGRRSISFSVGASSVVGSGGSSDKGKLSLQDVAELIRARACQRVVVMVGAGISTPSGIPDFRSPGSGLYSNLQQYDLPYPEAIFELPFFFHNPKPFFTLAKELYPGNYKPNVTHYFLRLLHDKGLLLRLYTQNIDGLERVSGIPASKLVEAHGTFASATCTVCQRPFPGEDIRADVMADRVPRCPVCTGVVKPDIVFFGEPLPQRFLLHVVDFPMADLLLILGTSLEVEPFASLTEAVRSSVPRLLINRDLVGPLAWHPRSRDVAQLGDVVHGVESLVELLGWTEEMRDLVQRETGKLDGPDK

[3] = target: T3, NAD-dependent protein deacetylase sirtuin-1 (Homo sapiens) (UniProt Q96EB6); assay: Binding affinity to His6-tagged SIRT1 (unknown origin) expressed in Escherichia coli BL21 (DE3) assessed as thermal stability at 90 uM using H3K18Ac as substrate incubated for 20 mins in presence of NAD+ by GloMelt thermal shift assay; method in brief: as §1
T3 sequence (whole entry): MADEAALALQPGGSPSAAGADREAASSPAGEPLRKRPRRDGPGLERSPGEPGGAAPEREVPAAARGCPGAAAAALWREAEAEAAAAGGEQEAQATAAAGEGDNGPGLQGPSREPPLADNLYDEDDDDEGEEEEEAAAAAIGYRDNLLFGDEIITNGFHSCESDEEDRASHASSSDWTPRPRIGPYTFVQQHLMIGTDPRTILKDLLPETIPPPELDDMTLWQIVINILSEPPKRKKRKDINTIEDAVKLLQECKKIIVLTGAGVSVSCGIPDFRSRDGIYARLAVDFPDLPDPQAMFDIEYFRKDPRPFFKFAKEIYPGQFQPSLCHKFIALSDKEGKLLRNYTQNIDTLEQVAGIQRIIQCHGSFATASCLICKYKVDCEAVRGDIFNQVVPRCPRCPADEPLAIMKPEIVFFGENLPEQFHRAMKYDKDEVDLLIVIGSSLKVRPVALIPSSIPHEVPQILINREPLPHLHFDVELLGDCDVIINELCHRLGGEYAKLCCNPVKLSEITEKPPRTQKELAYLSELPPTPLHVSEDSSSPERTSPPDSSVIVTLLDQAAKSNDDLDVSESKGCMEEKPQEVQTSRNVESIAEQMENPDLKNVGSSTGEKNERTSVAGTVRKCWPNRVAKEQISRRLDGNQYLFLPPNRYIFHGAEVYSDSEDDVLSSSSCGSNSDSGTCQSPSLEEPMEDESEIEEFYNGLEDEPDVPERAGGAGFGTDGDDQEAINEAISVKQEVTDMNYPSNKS

[4] = target: T3, NAD-dependent protein deacetylase sirtuin-1 (Homo sapiens); assay: Inhibition of His6-tagged SIRT1 (unknown origin) expressed in Escherichia coli BL21 (DE3) deacetylation activity incubated for 30 mins in presence of NAD+; details: dose 0.04-10 µM
[5] = target: T3, NAD-dependent protein deacetylase sirtuin-1 (Homo sapiens); assay: Binding affinity to His6-tagged SIRT1 (unknown origin) expressed in Escherichia coli BL21 (DE3) assessed as increase in thermal stability at 0.1 mM and 41.5 degreeC using H3K18Ac peptide as substrate incubated for 10 mins in presence of NAD+ by SYPRO orange thermal shift assay
[6] = target: T3, NAD-dependent protein deacetylase sirtuin-1 (Homo sapiens); assay: Inhibition of His6-tagged SIRT1 (unknown origin) expressed in Escherichia coli BL21 (DE3) at 1 uM using Fluor-de-Lys-Ac-Gly-Gly-Lys(ac)-AMC peptide as substrate incubated for 5 mins by fluorescence assay
Method in brief: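 Conditions as the FLucK529ac deacetylase assay (100 nM SirT1, sirtuin buffer 2) but with 10 µM Ac-Gly-Gly-Lys(ac)-AMC substrate and inhibitors at 1 µM. Stopped with equal volume 2× trypsin (0.1 mg/mL); released coumarin read after 5 min RT, ex 355/em 460 nm.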

Structure (SMILES)	Activity [1]	Activity [2]	Activity [3]	inhibition [4]	Activity [5]	inhibition [6]
N#Cc1ccccc1CN1CC(C(N)=O)Oc2ccccc21 (stereo in doubt; 4.27)	inactive	inactive	Active			
NC(=O)C1CN(Cc2ccc3nonc3c2)c2ccccc2O1 (stereo unspecified)	inactive	inactive	Active	Dose-Dependent Effect	Active	inactive
NC(=O)C1CCCc2c1[nH]c1ccc(Cl)cc21 (stereo unspecified)				Dose-Dependent Effect	Active	
